This is an account of results in the EternaBench riboswitch data.

The subject of this data set is MS2 coat protein. As to the kind of experiment: apparent Kd, MS2 coat protein; higher = weaker binding; RNA-MaP array; FMN 200 µM where present. In a few lines:
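Stalled E. coli RNA polymerase produced the designs on Illumina sequencing-chip clusters. SNAP-549-labelled MS2 coat protein was added from 0.7 or 1.5 nM, doubling to 3 µM, without and then with constant ligand, in 100 mM Tris-HCl pH 7.5, 80 mM KCl, 4 mM MgCl2, BSA, DTT, yeast tRNA and Tween-20. The apparent Kd is the median of filtered per-cluster fits of green signal normalised to red-channel RNA signal and control-cluster median Fmax.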

The mark [1] stands for this setting: designed as: OFF switch for flavin mononucleotide, no ligand.
[2] abbreviates: ligand present: flavin mononucleotide, designed as: OFF switch for flavin mononucleotide.
The mark [3] stands for this setting: designed as: ON switch for flavin mononucleotide, no ligand.
Setting [4] is: ligand present: flavin mononucleotide, designed as: ON switch for flavin mononucleotide.

For “CCAUCAGCGAACGAUACGAUUGGACAUGAGGAUCACCCAUGUAGAAGGACAGGAGAAUAACGGCUGUAGGAUAUACAUUUAGUG”, the “apparent Kd” value runs as follows: under setting [1], 58.4 nM; under setting [2], 40.6 nM.

For the sequence “AAUUGUAGAACAAUCACUACCAGUCAGGAUAUACAUGAGGAUCACCCAUGUCGUGUCGACAGCAUGUAGAAGGGACGGUUAUAU”, the “apparent Kd” value under setting [1] is 51.6 nM and the “apparent Kd” value under setting [2] turned out to be 115 nM.

As to “GCUCUAUGCUAGAAGGCGUGAAACAUGAGGAUCACCCAUGUCAAAGACGUGAGGAUAUAGCAUAGAGCAAAAGUGCGAAAGCAC”, the “apparent Kd” value by setting is: under setting [3], 5.49 nM; under setting [4], 5.29 nM.

For “UUCGGUGAAGGAUAUAGGGCUCGGUACAUGAGGAUCACCCAUGUUGCUUUAUGUUCCACCCUAGAAGGUUAUCACC”, the “apparent Kd” value runs as follows: under setting [1], 417 nM; under setting [2], 370 nM.

Regarding “AACAAUUAGUAAGGAUAUACUAGCGAUUAGCUUGUAGAAGGUACAGUCUUAUGUAUAACAAAUUAACAUGAGGAUCACCCAUGU”, the “apparent Kd” value by setting is: under setting [3], 10.4 nM; under setting [4], 7.88 nM.

Turning to “ACAUACAUGACAUGACAUGAGGAUCACCCAUGUCCAUGUUACAAGGAUAUGUACAUGAAACAUGUACAGAAGGUGUAUUGGACU”, the “apparent Kd” value runs as follows: under setting [1], 13.1 nM; under setting [2], 18 nM.

Turning to “AUGUAUCACACAGGAUAUACAUGAGGAUCACCCAUGUGUCCUCCGUAAUUGACACCAAUUACGCUGUAGAAGGGUGUGAUACAU”, the “apparent Kd” value is 274 nM under setting [1] and 204 nM under setting [2].

As to “UUGUUUUGAAAUUAACAUGAGGAUCACCCAUGUCUUGACACAGAGGAUAUACAUGAAUGUAGGUAGUAGAAGGCUGUUUAGUGU”, the “apparent Kd” value stood at 79.5 nM under setting [3] and 60 nM under setting [4].

On to “UUUUAGACAGGAUAUACAUUUUUUUAUUUAUUUAUAAUAUUACAUGAGGAUCACCCAUGUAGAAGGGUCAUUUU”, for which the “apparent Kd” value runs as follows: under setting [1], 39.3 nM; under setting [2], 31.2 nM.

“UUUUAGUGAGGAUAUGUGGCUUCGAUCGUGAGAUCGAGGCUACAGAAGGCACAUGAGGAUCACCCAUGUUCCUU”: the “apparent Kd” value is, setting by setting: under setting [1], 14.5 nM; under setting [2], 46.8 nM.

“UGAAAUCAUGUAGGAUAUGCAUGGCGAAGCUACGCAGAAGGACAUGAGGAUCACCCAUGUUCGAGGGUCUGAGUACAGAUCCAA”: the “apparent Kd” value is 25.2 nM under setting [1] and 162 nM under setting [2].

Turning to “UGAUAGGAUAAAGGAUAUACGUGCUAGAGAUACUAGCAAAAUUUCCUCACAUGAGGAUCACCCAUGUAGAAGGUUAACCUAUCU”, the “apparent Kd” value was determined as 14.7 nM under setting [1] and 57.1 nM under setting [2].

Turning to “AUGUUAUUCUGAGGAUAUUGUUUAUUCUUCUCACAUGAGGAUCACCCAUGUUUCCGUGUUUACCGCAAGAAGGCAGUUUUGUUU”, the “apparent Kd” value reads like this: under setting [1], 29.9 nM; under setting [2], 27.5 nM.

Consider “GGCAAUAACGAGGAUAUCGUAUCGGAAACGAUACGAGAAGGUGUAACAUGAGGAUCACCCAUGUUCCUCAAGCC”, for which the “apparent Kd” value runs as follows: under setting [1], 37.9 nM; under setting [2], 37.2 nM.

Turning to “CCCAUCAGAGGAUAUACAUGAGGAUCACCCAUGUCAAUCGAACGGGAUGGGAGGUUAGGUAGAAGGUUGUGGAA”, the “apparent Kd” value runs as follows: under setting [1], 15.2 nM; under setting [2], 16.9 nM.

For the sequence “GAGUGACAUGAGGAUCACCCAUGUGAGGAUAUCGGACGGACCAAAUUAACAACAAACGCGAGAAGGCACAUCGG”, the “apparent Kd” value by setting is: under setting [1], 76.4 nM; under setting [2], 79.5 nM.

Take “AAUUAGGUCACAGGAUAUACAACAUCCAUUGCUGUAGAAGGGUGUCACAAUCAUAUCUGACAUGAGGAUCACCCAUGUUUCCAC”: the “apparent Kd” value under setting [3] amounted to 85.8 nM and the “apparent Kd” value under setting [4] amounted to 33.3 nM.

Consider “UGAUACAUGAGGGUCUCCCAUGACAUGAGGAUCACCCAUGUGCAGGAUAUACGUGUGAUGGUAUAGUAGAAGGGCAGUCUAUGU”, for which the “apparent Kd” value is, setting by setting: under setting [1], 102 nM; under setting [2], 133 nM.

With “UGAUUACGAGGAUAUACAUGAGGAUCACCCAUGUAGUCAGGGCCCAUACUCCGAGCAUGUAGAAGGCGUUGUCU”, the “apparent Kd” value reads like this: under setting [1], 32.7 nM; under setting [2], 48.8 nM.

Consider “GUAGCAUAGACAGGAUAUCUAUACCCGAAAGGGACAUGAGGAUCACCCAUGUUGCGAAAGCGGUGGGAGAAGGGUCUAUGCUAC”, for which the “apparent Kd” value runs as follows: under setting [3], 25.4 nM; under setting [4], 6.04 nM.

Consider “GGUAGAAACAUUAACAUGAGGAUCACCCAUGUCAAAAGAAAUGAGGAUAUCGUCUACAAUGUAGAUGAGAAGGCAUGGUCUGCC”, for which the “apparent Kd” value under setting [3] was 8.45 nM and the “apparent Kd” value under setting [4] came out at 6.84 nM.

For the sequence “UGCGGUAGAGGAUAUACAUUGAAUUUGAUUCAUGUAAAACUACAUGAGGAUCACCCAUGUAGAAGGCUAUCGCU”, the “apparent Kd” value under setting [1] amounted to 17.4 nM and the “apparent Kd” value under setting [2] was determined as 36.1 nM.

For the sequence “AGAUCCUGAGUCAGGAUAUAGAGGCGGUAGCCUGGCUAGAAGGGACAUGAGGAUCACCCAUGUGGGUUCUUGCC”, the “apparent Kd” value stood at 12.5 nM under setting [1] and 17.4 nM under setting [2].

“GUGGUCAGACAUGAGGAUCACCCAUGUGGAAUAAAUAACAACUAGGAUAUGUAAUAUAGGAUAUAACAGAAGGAGUGAUUGGUG”: the “apparent Kd” value under setting [3] turned out to be 168 nM and the “apparent Kd” value under setting [4] was 138 nM.

Regarding “GGUCCGUAACAGAAGGCCGUAACUGGCGGUGGCGGAGGAUAUGUGGGCGGCCCUUGACAACAUGAGGAUCACCCAUGUAUGUAA”, the “apparent Kd” value turned out to be 41.3 nM under setting [3] and 113 nM under setting [4].

On to “GCGAUUUUGUAAGGAUAUACACGAGUUUUAAGUGUAGAAGGUACUUACAUGAGGAUCACCCAUGUAUUAAUGUUUAAUAGUCGC”, for which the “apparent Kd” value runs as follows: under setting [3], 8.5 nM; under setting [4], 6.84 nM.

“GUUGGGCCUCCCUCUCCACGUUCAACAUGAGGAUCACCCAUGUAGGAUAUCGUUUGUUUUUUUUACGAGAAGGGCGUACUUCCC”: the “apparent Kd” value stood at 8.99 nM under setting [1] and 8.06 nM under setting [2].

Regarding “CAUCAGUGUUAAGGAUAUGGCAGCGGAAGCGCACCAGAAGGUAGCACAUGAGGAUCACCCAUGUGUUCUGGCUUGAGCGUGAUC”, the “apparent Kd” value was 36.5 nM under setting [1] and 75.2 nM under setting [2].

For “GUAUAUAUUACAUGAGGAUCACCCAUGUCAGAACGGGUAAUCAGAAGGUAUUAUUAGAGAAAGGGUAAGGAUAUGAUUAUAUAU”, the “apparent Kd” value under setting [3] amounted to 605 nM and the “apparent Kd” value under setting [4] came to 224 nM.

Take “AGAUAGGAUGCAGGAUAUCUAUCUUGAAUGAGGAGAGAAGGGCAAGUAGAUAGAUAAGCCUCAUGACAUGAGGAUCACCCAUGU”: the “apparent Kd” value under setting [1] came to 14.1 nM and the “apparent Kd” value under setting [2] was found to be 12.9 nM.

For “AAUUAACUCACAGGAUAUAGCAGAGGUCGAGUGAACUUACAGGCGACUAGGCUAGAAGGGUGACCACAUGAGGAUCACCCAUGU”, the “apparent Kd” value under setting [3] turned out to be 834 nM and the “apparent Kd” value under setting [4] stood at 117 nM.

Regarding “UUAAUAAUACAAGGAUAUCAAUUGUUCUUAAGACAUACAUGAGGAUCACCCAUGUUAAUAUAUGUUGAGAAGGUGUAUUUUCAG”, the “apparent Kd” value runs as follows: under setting [3], 35.7 nM; under setting [4], 26.7 nM.

In the case of “AAAUACCGGUGAGGAUAUUUUUAAUAGAGCUUUAUGAUAUACAUGAGGAUCACCCAUGUUACGUUAAAGAAGGCAUCGGAUAAA”, the “apparent Kd” value came to 18.4 nM under setting [1] and 16.6 nM under setting [2].

Consider “CGCACUGAUAGAGGAUAUGUUUUACAUGAGGAUCACCCAUGUGUACAAGGAUUAAUAUAUAAGUAACAGAAGGCUAUUUGUGCG”, for which the “apparent Kd” value came out at 6.55 nM under setting [1] and 5.85 nM under setting [2].

With “UAUAUAUAGUAAGGAUAUGUAUUUCUUUUAUAAACAGAAGGUACUGACAUGAGGAUCACCCAUGUUUUAGUGUGGGCAUGUAGA”, the “apparent Kd” value stood at 81.2 nM under setting [1] and 116 nM under setting [2].

For “UCAUGUUUAGAGGAUAUGAUUACUUUUGAGUAAUCAGAAGGCUAGACAUGAGGAUCACCCAUGUCAUAACAUGA”, the “apparent Kd” value is 90 nM under setting [1] and 112 nM under setting [2].

With “CAGUACUGAGGAUAUACAUGAGGAUCACCCAUGUGUCCCAGCUAGGAAACUAGCAAAAGUAGAAGGCAGUACUG”, the “apparent Kd” value by setting is: under setting [1], 23.6 nM; under setting [2], 538 nM.

In the case of “UCAUAUUUACAAGGAUAUCAAUAUAAUAUAAUACCAACAUGAGGAUCACCCAUGUAUUAGCGUAAUGAGAAGGUGUAUUGUCGG”, the “apparent Kd” value by setting is: under setting [3], 51.2 nM; under setting [4], 41.4 nM.

Consider “CAAACAAGUGCGAGCUGACACAUGAGGAUCACCCAUGUAACACAGGAUAUCUGUCAAGGCGUGAAAGAGAAGGGUGGUCGGAAA”, for which the “apparent Kd” value reads like this: under setting [3], 226 nM; under setting [4], 375 nM.

Regarding “UAUUUAAUCAUAGGAUAUAGUGUGAAAUUUGGACUAGAAGGAUGUAACAUGAGGAUCACCCAUGUGGUAAGUGGGACACAUUGA”, the “apparent Kd” value runs as follows: under setting [3], 107 nM; under setting [4], 130 nM.

Take “AGUAGUUCAGGAUAUGAUGUAUGUUACAUGAGGAUCACCCAUGUAGGUCCUUGAAUUGUAUCAGAAGGGAAUAUCU”: the “apparent Kd” value under setting [1] worked out at 258 nM and the “apparent Kd” value under setting [2] came to 281 nM.

Regarding “CUUAUGUGAGGAUAUGUACAGAAAAAACUGGGUGUAACUGUACAGAAGGCACAUGAGGAUCACCCAUGUGCCUU”, the “apparent Kd” value by setting is: under setting [1], 16.9 nM; under setting [2], 13.8 nM.

For the sequence “AAAUUAAGUGUGAGGAUAUGCUGGUCCUUAGAUCAGCAGAAGGCACAUGAGGAUCACCCAUGUAAUAUAUUUAA”, the “apparent Kd” value by setting is: under setting [1], 38.9 nM; under setting [2], 193 nM.

On to “CUUCUGUGAGGAUAUGUUAGCUCCCAGCAAGUCGCUGAGAGACAGAAGGCACAUGAGGAUCACCCAUGUGGGCG”, for which the “apparent Kd” value under setting [1] turned out to be 35.1 nM and the “apparent Kd” value under setting [2] was 177 nM.

For “UUUUACAUAGGAUAUAGUUUGUUGUACAUGAGGAUCACCCAUGUUGUUGGUUGUGCUGUUCUAGAAGGAUGUUUCU”, the “apparent Kd” value reads like this: under setting [1], 44.4 nM; under setting [2], 33.8 nM.

“AAUUGACACGUAGGAUAUCGAACUAUUUUAACACGAGAAGGACGUACAUGAGGAUCACCCAUGUUUAAUGGAGUAGAUAAGUUG”: the “apparent Kd” value runs as follows: under setting [1], 154 nM; under setting [2], 290 nM.

As to “UGAACAAUGUAGAAGGCCCAUAUUUAUAUAUAGGGAGGAUAUACAUGAGGAUCACCCAUGUAAAGAGCAAGAGGACUUGACAGA”, the “apparent Kd” value is, setting by setting: under setting [1], 9.27 nM; under setting [2], 15.7 nM.

Turning to “AGUGUCAUCGAGAAGGCCUCAACAUGAGGAUCACCCAUGUUGUAAUAUGGGAGGAUAUCGAUGAUACAGCUACGUUUCGUAGCU”, the “apparent Kd” value turned out to be 18.9 nM under setting [3] and 5.65 nM under setting [4].

As a reminder, the apparent Kd is the concentration giving half-maximal binding under the conditions of the assay.
